These results are taken from ChEMBL document CHEMBL1134544, “Novel selective PDE4 inhibitors. 1. Synthesis, structure-activity relationships, and molecular modeling of 4-(3,4-dimethoxyphenyl)-2H-phthalazin-1-ones and analogues” (J Med Chem, 2001).

The target of test [1] is Phosphodiesterase 4 (Homo sapiens, UniProt P27815+Q08499+Q07343+Q08493). Description: Inhibition of PDE4 in the cytosol of human neutrophils. The format is protein assay. The procedure, abridged:
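Cytosol of human polymorphonuclear leukocytes from leukocyte concentrates, with motapizone 1 µM to suppress platelet PDE3. [3H]cAMP hydrolysis (0.5 µM cAMP, Tris-HCl pH 7.4, 5 mM MgCl2), 5 min preincubation plus 15 min at 37 °C. Snake venom nucleotidase step, ion-exchange separation, scintillation counting.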

Test [2] concerns the target Phosphodiesterase 3 (Homo sapiens, UniProt Q14432+Q13370). Kind of test: Inhibition of PDE3 in homogenates of human blood platelets. The method, boiled down: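 PDE3 from human blood platelet homogenates. Radiometric assay: 50 mM Tris-HCl pH 7.4, 5 mM MgCl2, 0.5 µM cAMP plus [3H]cAMP; 5 min preincubation then 15 min at 37 °C; HCl stop, Crotalus atrox 5'-nucleotidase, QAE Sephadex separation, blank-corrected counts. Inhibitors at 0.5% DMSO final; IC50 by nonlinear regression; two independent determinations in triplicate.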

On to `COc1ccc(C2=NN(c3ccccc3)C(=O)[C@@H]3CC=CC[C@@H]23)cc1OC`, for which, in test [1], the “Log IC50” value was -6.1.
As to `COc1ccc(C2=NN(c3ccccc3)C(=O)[C@@H]3CCCC[C@@H]23)cc1OC`, in test [1], the “Log IC50” value was -5.1.
On the same count and under the same terms, as for `COc1ccc(-c2nn(-c3ccccc3)c(=O)c3ccccc23)cc1OC`, the figure is -5.8.
As to `COc1ccc(C2=NN(Cc3ccccc3)C(=O)CC2)cc1OC`, the figures for the “Log IC50” value in test [1] and in test [2] were -7.1 and -5.3, respectively.
Consider `COc1ccc(C2=NN(Cc3ccccc3)C(=O)[C@@H]3CCCC[C@H]23)cc1OC`, for which, in test [1], the “Log IC50” value is -8.1.
The same measure, in the same setting: as for `COc1ccc(-c2nn(Cc3ccccc3)c(=O)c3c2CCCC3)cc1OC`, the figure is -5.8.
`COc1ccc(C2=NNC(=O)[C@@H]3CCCC[C@@H]23)cc1OC`: the “Log IC50” value in test [1] is -5.3.
On the same count and under the same terms, then `COc1ccc(C2=NN(c3ccccc3)C(=O)[C@@H]3CC=CC[C@H]23)cc1OC`, with -7.9.
As for `COc1ccc(C2=NN(c3ccccc3)C(=O)C(C)C2C)cc1OC` (stereo not given), the “Log IC50” value is recorded as -7.3 in test [1] and < -5 in test [2].
Consider `COc1ccc(-c2nn(-c3ccccc3)c(=O)c3c2CCCC3)cc1OC`, for which the “Log IC50” value in test [1] is on record as -5.3.
With `COc1ccc(C2=NN(Cc3ccccc3)C(=O)[C@@H]3CC=CC[C@H]23)cc1OC`, the “Log IC50” value in test [1] is on record as -8.4.
The same measure, in the same setting: then `COc1ccc(-c2nnc(O)c3c2CCCC3)cc1OC`, with -5.2.
`COc1ccc(C2=NN(c3ccccc3)C(=O)C(C)C2)cc1OC` (stereo not given): the “Log IC50” value in test [1] was -6.9; in test [2], < -5.
On the same counts, the results for `COc1ccc(C2=NN(c3ccccc3)C(=O)CC2C)cc1OC` (stereo not given) are -6.8 and < -5.
For `COc1ccc(-c2nnc(O)c3ccccc23)cc1OC`, the “Log IC50” value in test [1] is -5.8.
In the case of `COc1ccc(-c2nn(Cc3ccccc3)c(=O)c3ccccc23)cc1OC`, the “Log IC50” value in test [1] is given as -6.5.
Consider `COc1ccc(C2=NNC(=O)CC2)cc1OC`, for which the “Log IC50” value is listed as -5.9 in test [1] and -5.6 in test [2].
For the compound `COc1ccc(C2=NN(c3ccccc3)C(=O)[C@@H]3CCCC[C@H]23)cc1OC`, in test [1], the “Log IC50” value is recorded as -7.6.
With `COc1ccc(C2=NN(c3ccccc3)C(=O)CC2)cc1OC`, the “Log IC50” value in test [1] was -6.4; in test [2], < -5.
On the same counts, the results for `COc1ccc(C2=NNC(=O)CC2C)cc1OC` (stereo not given) are -6.5 and -6.6.
Turning to `COc1ccc(C2=NNC(=O)[C@@H]3CC=CC[C@H]23)cc1OC` (relative stereo), the “Log IC50” value in test [1] is on record as -7.
On the same count and under the same terms, as for `COc1ccc(C2=NNC(=O)[C@@H]3CCCC[C@H]23)cc1OC` (relative stereo), the figure is -6.4.
As for `COc1ccc(C2=NNC(=O)C(C)C2C)cc1OC` (stereo in doubt; 3d), the results for the “Log IC50” value in test [1] and in test [2] were -6.7 and < -5, respectively.
On the same counts, the results for `COc1ccc(C2=NNC(=O)C(C)C2C)cc1OC` (stereo in doubt; 3e) are -6.2 and -5.4.
In the case of `O=c1c2cccnc2c(-c2cccc([N+](=O)[O-])c2)nn1Cc1ccncc1` [PYRIDOPYRIDAZINONE], the “Log IC50” value in test [1] is given as -8.3.
`COc1cc(-c2ccc(=O)[nH]n2)ccc1OC(F)F` [ZARDAVERINE]: the “Log IC50” value in test [2] is reported as -6.2.
